Series [1] can be described thus: Cytotoxicity against human K562 cells assessed as cell viability at 1.0 uM after 48 hrs by MTT assay (reference value: >99%). The series is classed as cell-based. Conditions: read-out: Activity. Background: Tetrazolium dyes change colour on reduction, which living cells bring about.
The nature of series [2]: Cytotoxicity against human K562/A02 cells assessed as cell viability at 1.0 uM after 48 hrs by MTT assay (reference value: >99%). Conditions: read-out: Activity. Format: cell-based.
The species entered for series [3] is Homo sapiens. As to the kind of experiment: Inhibition of P-gp in human K562/A02 cells assessed as potentiation of doxorubicin-induced cytotoxicity by measuring fold reduction in doxorubicin IC50 at 1.0 uM after 48 hrs by MTT assay relative to doxorubicin alone. The series is classed as cell-based. The procedure, abridged:
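K562/A02 cells (1×10^4 cells per well) were exposed to a DOX concentration series, alone or with modulator at 1.0 μM, for 48 h. Viability was read by MTT at 490 nm. Reversal fold = DOX IC50 without inhibitor / DOX IC50 with inhibitor, mean ± SD of three tests.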

Series [4] is filed under the species Homo sapiens. As to the kind of experiment: Inhibition of P-gp in human K562/A02 cells assessed as accumulation of doxorubicin at 0.1 uM to 5.0 uM after 150 mins by fluorescence spectrophotometric analysis. Format: cell-based. The procedure, abridged: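 K562/A02 cells (4×10^5) were incubated 150 min at 37 °C with 20.0 μM DOX plus modulator at various concentrations, with 0.1% DMSO as negative control. Cells were washed with cold PBS and lysed in HCl/Triton X-100/isopropanol. DOX fluorescence was read at ex 460 / em 587 nm. Mean ± SD, n = 3.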

The species entered for series [5] is Homo sapiens. As to the kind of experiment: Inhibition of P-gp mediated efflux in human K562/A02 cells assessed as intracellular Rh123 accumulation at 1.0 uM measure up to 90 mins by flow cytometric analysis. Format: cell-based. The procedure, abridged:
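K562/A02 cells were loaded with 5 μM Rh123 for 90 min at 37 °C and washed three times. They were then incubated with or without modulator at 37 °C for 5, 10, 25, 30, 60 and 90 min. Retained Rh123 MFI per 10000 cells was measured by flow cytometry. 0.1% DMSO negative control, n = 3.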

For series [6], the species on record is Homo sapiens. As to the kind of experiment: Inhibition of ATPase activity in human P-gp membrane fraction at 0.5 uM in presence of ATP after 1 hr by luciferase […]. Format: cell membranes. The procedure, abridged: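 Human P-gp membrane fraction (~25 μg) was incubated with compound at 0.5, 5.0 or 50.0 μM in 0.5% DMSO, with a 100 μM sodium vanadate reference. Reaction was started with 5.0 mM MgATP, 1 h at 37 °C. Remaining ATP was read by luciferase luminescence after 20 min at room temperature, relative to vanadate. n = 3.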

The next series has as its system Rattus norvegicus. As to the kind of experiment: Effect on plasma concentration of doxorubicin in Sprague-Dawley rat at 5 mg/kg, iv co-administered with doxorubicin measured after 8 hrs by LC-MS/MS analysis. The series is classed as ADME, organism-based. As to conditions: in vivo. The procedure, abridged: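 Male SD rats received DOX 10 mg/kg i.v. alone or with modulator 5 mg/kg i.v. Orbital blood was taken at 5 min to 8 h. Plasma DOX was measured by LC-MS/MS with DNR (0.5 μg/mL) as internal standard. Mean ± SD, n = 3.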

Series [7] is described as follows: Inhibition of CYP3A4 in rat liver microsomes assessed as decrease in 6beta-OH testosterone levels using testosterone as substrate by HPLC analysis. The series is classed as ADME. In a few lines:
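Rat liver microsomes were isolated by differential centrifugation, with protein measured by Bradford assay. They were incubated with testosterone, without or with inhibitor at 2.5, 5.0, 10.0, 20.0 and 40.0 μM; ketoconazole was the reference inhibitor. 6β-OH testosterone was quantified by C18 reverse-phase HPLC (water/acetonitrile gradient, 35 °C, 1.0 mL/min, UV 254 nm). Mean ± SD, three independent experiments.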
For orientation: Microsomes from liver hold many membrane-bound enzymes, among them those of drug oxidation.

Series [8] in a line: Cytotoxicity against human K562/A02 cells assessed as cell viability at 5.0 uM after 48 hrs by MTT assay (reference value: >99%). Format: cell-based. Conditions: read-out: Activity.
Series [9] is filed under the species Homo sapiens. As to conditions: 5 uM.
The species entered for series [10] is Homo sapiens. Conditions: 5 uM. This is another data set of the same source.
The species named for series [11] is Homo sapiens. Conditions: 5.0 uM.
The nature of the next series: in vitro. Conditions: human, K562 cells.
Series [12] has as its system K562. As to the kind of experiment: Cytotoxicity against human K562 cells assessed as reduction in cell viability after 48 hrs by MTT assay. Format: functional, cell-based. As to conditions: K562, 48 h. The procedure, abridged: (§1)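 MTT assay on HUVEC, K562 or K562/A02 cells seeded at 1×10^4 cells per well, using serial compound concentrations. Formazan was dissolved in DMSO and read at 490 nm. IC50 was obtained from log dose–response curves, mean ± SD of three independent tests.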

The subject of series [13] is K562/A02. As to the kind of experiment: Cytotoxicity against human K562/A02 cells assessed as reduction in cell viability after 48 hrs by MTT assay. Conditions: K562/A02, 48 h. The series is classed as functional, cell-based. The procedure, abridged:
as §1

In the next series the test system is HUVEC. As to the kind of experiment: Cytotoxicity against HUVEC assessed as reduction in cell viability after 48 hrs by MTT assay. The series is classed as cell-based. Conditions: Homo sapiens. The procedure, abridged:
as §1

Series [14] is described as follows: Selective ratio of IC50 for human K562/A02 cells to IC50 for human K562 cells. The series is classed as functional.
The test system of series [15] is K562. As to the kind of experiment: Antiproliferative activity against human K562 cells assessed as cell viability at 5.0 uM after 48 hrs by MTT assay (reference value: >99%). The series is classed as functional. As to conditions: K562, 48 h, read-out: Activity.
Series [16] concerns K562/A02. As to the kind of experiment: Antiproliferative activity against human K562/A02 cells assessed as cell viability at 5.0 uM after 48 hrs by MTT assay (reference value: >99%). Format: functional. As to conditions: K562/A02, 48 h, read-out: Activity.
The nature of series [17]: Elimination half life in Sprague-Dawley rat at 10 mg/kg, iv by LC-MS/MS analysis. The series is classed as ADME, organism-based. Conditions: in vivo, read-out: beta t1/2 (converted).

Consider 21 molecules from ChEMBL document CHEMBL4049421, “Design, Synthesis, and Pharmacological Characterization of N-(4-(2 (6,7-Dimethoxy-3,4-dihydroisoquinolin-2(1H)yl)ethyl)phenyl)quinazolin-4-amine Derivatives: Novel Inhibitors Reversing P-Glycoprotein-Mediated Multidrug Resistance” (J Med Chem, 2017).

The source made the active and inactive calls. The rule behind the calls is not given here. A value given as a limit tells only on which side of the number the result lay.

As for `COc1cc2c(cc1OC)CN(CCc1ccc(Nc3nc(-c4ccc5c(c4)OCO5)nc4ccccc34)cc1)CC2`, the viability at 48 h, 1 µM came to 91.4% in series [1] and 89.2% in series [2]. Further, the fold change (FC) in the series listed under Homo sapiens [3] came out at 15.5.
For `COc1cc2c(cc1OC)CN(CCc1ccc(Nc3nc(-c4ccccc4)nc4cc(OC)c(OC)cc34)cc1)CC2`, in that order: over 99%, 97.3% and 10.1.
Take `COc1ccc(C(=O)Nc2ccccc2C(=O)Nc2ccc(CCN3CCc4cc(OC)c(OC)cc4C3)cc2)cc1OC`: the viability at 48 h, 1 µM is 97.5% in [1] and over 99% in [2]. Moreover, the fold change (FC) in the series listed under Homo sapiens [3] is 18.6. Besides, the inhibition result in the series filed under Homo sapiens [4], in the series filed under Homo sapiens [5] and in the series filed under Homo sapiens [6] was “Active” each time. For the same molecule, the Activity entry in the series with Rattus norvegicus is reported as “Non-Toxic”.
For `COc1cc2c(cc1OC)CN(CCc1ccc(Nc3nc(-c4cccc([N+](=O)[O-])c4)nc4ccccc34)cc1)CC2`, the viability at 48 h, 1 µM in [1] and in series [2] was over 99% in each case. In addition, in the series filed under Homo sapiens [3], the fold change (FC) was 13.4.
Consider `COc1cc2c(cc1OC)CN(CCc1ccc(Nc3nc(-c4ccc(F)cc4)nc4ccccc34)cc1)CC2`, for which the viability at 48 h, 1 µM in series [1] and in series [2] was over 99% in each case. Also, in the series listed under Homo sapiens [3], the fold change (FC) was 3.3.
Turning to `COc1cc2c(cc1OC)CN(CCc1ccc(Nc3nc(-c4ccc(Cl)cc4)nc4ccccc34)cc1)CC2`, the viability at 48 h, 1 µM in [1] and in series [2] was over 99% each time. The fold change (FC) in the series filed under Homo sapiens [3] was determined as 6.
Consider `COc1cc2c(cc1OC)CN(CCc1ccc(Nc3nc(-c4ccc(C)cc4)nc4ccccc34)cc1)CC2`, for which the viability at 48 h, 1 µM in series [1] worked out at 93.4%; in series [2], 94.2%. For the same molecule, the fold change (FC) in the series filed under Homo sapiens [3] was found to be 7.5.
As to `CC(=O)N1CCN(c2ccc(OCC3COC(Cn4ccnc4)(c4ccc(Cl)cc4Cl)O3)cc2)CC1` (configuration not stated) [KETOCONAZOLE], the “inhibition (INH)” value in series [7] was “Dose-dependent effect”.
On to `COc1ccc(-c2nc(Nc3ccc(CCN4CCc5cc(OC)c(OC)cc5C4)cc3)c3ccccc3n2)cc1OC`, for which the viability at 48 h, 1 µM in [1] was 95.1%; in series [2] it was over 99%. The fold change (FC) in the series filed under Homo sapiens [3] was 17.2.
In the case of `COc1ccc(CCN(C)CCCC(C#N)(c2ccc(OC)c(OC)c2)C(C)C)cc1OC` (configuration not stated), the viability at 48 h, 5 µM in series [8] is 88.3%; in “in vitro”, over 99%. For the same molecule, in the series on Rattus norvegicus, the Activity result is on record as “Toxic”. In the series listed under Homo sapiens [9], the inhibition result was “inactive”. For the same molecule, the inhibition result in the series listed under Homo sapiens [10] and in the series filed under Homo sapiens [11] was “Active” in each case.
As to `COc1cc2c(cc1OC)CN(CCc1ccc(Nc3nc(-c4cccc(C)c4)nc4ccccc34)cc1)CC2`, the results for the viability at 48 h, 1 µM in [1] and in [2] were 92.9% and 92.1%, respectively. The fold change (FC) in the series filed under Homo sapiens [3] was determined as 8.9.
As to `COc1cc2c(cc1OC)CN(CCc1ccc(Nc3nc(-c4cccnc4)nc4ccccc34)cc1)CC2`, the viability at 48 h, 1 µM in series [1] is over 99%; in series [2] it was 97.9%. Further, the fold change (FC) in the series listed under Homo sapiens [3] is 5.9.
For `COc1cccc(-c2nc(Nc3ccc(CCN4CCc5cc(OC)c(OC)cc5C4)cc3)c3ccccc3n2)c1`, in that order: over 99%, over 99% and 14.6.
On the same counts, the results for `COc1cc2c(cc1OC)CN(CCc1ccc(Nc3nc(-c4ccccc4OC)nc4ccccc34)cc1)CC2` are over 99%, over 99% and 10.9.
For `COc1cc2c(cc1OC)CN(CCc1ccc(Nc3nc(-c4ccc(C(C)(C)C)cc4)nc4ccccc34)cc1)CC2`, in that order: over 99%, 91.3% and 1.9.
`COc1cc2c(cc1OC)CN(CCc1ccc(Nc3nc(-c4ccccc4)nc4ccccc34)cc1)CC2`: the figures for the viability at 48 h, 1 µM in [1] and in series [2] were 98.7% and over 99%, respectively. In addition, in the series listed under Homo sapiens [3], the fold change (FC) was 7.7.
Take `COc1cc2c(cc1OC)CN(CCc1ccc(Nc3nc(-c4ccccc4)nc4cc(Cl)ccc34)cc1)CC2`: the results for the viability at 48 h, 1 µM in series [1] and in series [2] were over 99% and 95.3%, respectively. Moreover, in the series filed under Homo sapiens [3], the fold change (FC) turned out to be 8.2.
As to `COc1ccc(-c2nc(Nc3ccc(CCN4CCc5cc(OC)c(OC)cc5C4)cc3)c3ccccc3n2)cc1`, the viability at 48 h, 1 µM in series [1] is over 99%; in series [2], 85.2%. Further, the fold change (FC) in the series filed under Homo sapiens [3] was determined as 7.9.
Broadly, the IC50 is the concentration that gives 50% inhibition. With `COc1cccc2c1C(=O)c1c(O)c3c(c(O)c1C2=O)C[C@@](O)(C(=O)CO)C[C@@H]3O[C@H]1C[C@H](N)[C@H](O)[C@H](C)O1` [DOXORUBICIN], the IC50 with K562 [12] is 0.62 µM; in the series with K562/A02 [13] it was 89.8 µM; in the series with HUVEC, 8.65 µM. The “Ratio IC50” value in [14] was determined as 144.8. The results for the viability at 5 µM in the series with K562 [15] and in the series with K562/A02 [16] were 8.8% and 96.4%, respectively. Further, in series [17], the half-life is 1.6 h.
With `COc1cc2c(cc1OC)CN(CCc1ccc(Nc3nc(-c4ccc5ccccc5n4)nc4ccccc34)cc1)CC2`, the figures for the viability at 48 h, 1 µM in [1] and in series [2] were over 99% and 92.1%, respectively. For the same molecule, the fold change (FC) in the series filed under Homo sapiens [3] amounted to 2.6.
For `COc1cc2c(cc1OC)CN(CCc1ccc(Nc3nc(-c4ccc([N+](=O)[O-])cc4)nc4ccccc34)cc1)CC2`, in that order: 94.7%, over 99% and 3.
